Assay results: ChEMBL document CHEMBL4145680, “Tau-Centric Multitarget Approach for Alzheimer's Disease: Development of First-in-Class Dual Glycogen Synthase Kinase 3β and Tau-Aggregation Inhibitors” (J Med Chem, 2018)
Activity calls are given as the source filed them.

Legend:
[1] = Permeability in pH 7.4 PBS incubated for 2.5 hrs by PAMPA-BBB assay; type: ADME; conditions: read-out: permeability
Procedure, shortened: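 PAMPA-BBB: donor filter coated with porcine brain lipid in dodecane (20 mg/mL). Compounds in PBS pH 7.4/EtOH 70:30, acceptor filled with the same. Sandwich incubated 2.5 h at 25 °C, then donor and acceptor concentrations measured by UV at 3–5 wavelengths, 3 wells, two runs. Ten reference drugs included for validation.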

[2] = Hepatotoxicity in human HepG2 cells assessed as reduction in cell viability incubated for 24 hrs by MTT assay; type: toxicity, cell-based; conditions: hepg2, 24 h
Procedure, shortened: (§1)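 HepG2 cells grown in DMEM with 10% FBS at 37 °C, 5% CO2, seeded at 0.5 × 10^5 cells/well and left 24 h. Exposed in serum-free DMEM for 24 h (concentrations listed as 0, 10, 25, 50 µM; elsewhere 0, 5, 25, 50 µM). MTT 0.1 mg/mL for 10 min at 37 °C in the dark. Formazan dissolved in Tris/Triton X-100, A570. Mean ± SE of ≥3 experiments in triplicate; reported as % of control.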

[3] = target: T1, Glycogen synthase kinase-3 beta (Homo sapiens, UniProt P49841); assay: Inhibition of GSK3beta (unknown origin) using GS-2 peptide substrate incubated for 30 mins by kinase-Glo luminescent assay
Procedure, shortened: (§2)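 Human recombinant GSK-3β, 20 ng, in 50 mM HEPES pH 7.5 with 1 mM EDTA, 1 mM EGTA and Mg acetate. Incubated 30 min at 30 °C, then Kinase-Glo luminescence read after 10 min. Activity scaled between no-inhibitor and full-inhibition reference controls.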
Target sequence in this assay (P49841 whole entry): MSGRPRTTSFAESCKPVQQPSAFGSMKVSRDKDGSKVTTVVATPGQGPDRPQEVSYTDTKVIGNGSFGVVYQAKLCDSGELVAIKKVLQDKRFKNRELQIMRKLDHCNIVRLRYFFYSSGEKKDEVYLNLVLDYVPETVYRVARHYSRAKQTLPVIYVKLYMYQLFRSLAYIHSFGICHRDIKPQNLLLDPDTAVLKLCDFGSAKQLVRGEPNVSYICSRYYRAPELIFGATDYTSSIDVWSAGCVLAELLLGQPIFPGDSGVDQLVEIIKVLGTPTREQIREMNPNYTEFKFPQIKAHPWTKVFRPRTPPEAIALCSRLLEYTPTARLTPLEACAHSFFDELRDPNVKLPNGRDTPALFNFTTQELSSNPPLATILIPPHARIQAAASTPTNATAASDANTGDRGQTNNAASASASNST

[4] = system: Cerebellar granule neurone; assay: Neurotoxicity in rat primary cerebellar granule neurons assessed as reduction in cell viability at 5 uM incubated for 24 hrs by MTT assay; type: toxicity
Procedure, shortened: (§3)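 Cerebellar granule neurons from 7-day-old rat pups, plated on poly-L-lysine at 3 × 10^5 cells/well in BME with FBS and 25 mM KCl. Cytosine arabinoside 10 µM added at 16 h. At 7 days in vitro, switched to serum-free BME with 25 mM KCl and treated 24 h at 0, 5, 25 or 50 µM. MTT 0.1 mg/mL for 20 min at 37 °C, A570. Mean ± SE of ≥3 experiments in triplicate, as % of control.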

[5] = target: T1, Glycogen synthase kinase-3 beta; assay: Inhibition of GSK3beta (unknown origin) at 10 uM using GS-2 peptide substrate incubated for 30 mins by kinase-Glo luminescent assay
Procedure, shortened: as §2, with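 “acetate. Substrate prephosphorylated GS-2 peptide 25 µM with 1 µM ATP; DMSO ≤1%.” for “acetate.”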
Target sequence in this assay (P49841 whole entry, looked up): as the sequence (P49841 whole entry) above

[6] = target: Casein kinase I isoform epsilon (Homo sapiens) (UniProt P49674); assay: Inhibition of human recombinant CK1epsilon at 10 uM incubated for 60 mins by Kinase-Glo assay
Procedure, shortened: (§4)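 Human recombinant CK1δ or CK1ε, 16 ng, in 50 mM HEPES pH 7.5 with 10 mM MgCl2, 1 mM EGTA and Brij-35. Substrate 0.1% casein with 4 µM ATP; compound diluted to 10 µM before addition, DMSO ≤1%. Incubated 60 min at 30 °C, then Kinase-Glo luminescence read. Inhibition relative to no-inhibitor activity; mean of two experiments.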

[7] = Inhibition of AcPHF6 peptide aggregation in pH 7.4 phosphate buffer at 20 uM by CD Spectroscopy
[8] = target: CDC7/DBF4 (Cell division cycle 7-related protein kinase/Activator of S phase kinase) (Homo sapiens) (UniProt Q9UBU7+O00311); assay: Inhibition of CDC7/Dbf4 (unknown origin) at 10 uM incubated for 60 mins by Kinase-Glo assay; type: protein-complex assay; conditions: in the assay text read “ADP-Glo assay” for “Kinase-Glo assay”
Procedure, shortened: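 CDC7/DBF4 enzyme, 25 ng/well, with 10 µM ATP (final) and PDKtide substrate. Incubated 60 min at room temperature. ADP-Glo reagent added for 40 min, then detection reagent for 30 min, and luminescence read. Inhibition calculated relative to the no-inhibitor maximum.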

[9] = system: Cerebellar granule neurone; assay: Neurotoxicity in rat primary cerebellar granule neurons assessed as reduction in cell viability at 50 uM incubated for 24 hrs by MTT assay; type: toxicity; procedure, shortened: as §3
[10] = Inhibition of AcPHF6 peptide aggregation in pH 7.4 phosphate buffer at 10 uM by atomic force microscopy
Procedure, shortened: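 AcPHF6 500 µM in water diluted to 50 µM in 50 mM phosphate pH 7.4, ±10 µM compound, no ThT. Incubated 80 min at 25 °C with 10 s shaking at 400 rpm each minute. Ultrafiltered (30 kDa cut-off), buffer exchanged to water, and the retained high-MW fraction adsorbed on mica. Imaged by PeakForce tapping-mode AFM.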

[11] = target: T1, Glycogen synthase kinase-3 beta; assay: Competitive inhibition of GSK3beta (unknown origin) at 10 uM using fixed level of GS-2 peptide substrate and varying ATP levels incubated for 30 mins by kinase-Glo luminescent assay
Procedure, shortened: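 Human recombinant GSK-3β, 20 ng per reaction, in HEPES pH 7.5 buffer with EDTA, EGTA and Mg acetate. GS-2 prephosphorylated peptide held at 25 µM; ATP varied from 1 to 50 µM along with inhibitor level. 30 min at 30 °C, then Kinase-Glo luminescence read after 10 min. Lineweaver–Burk double-reciprocal analysis; means of two experiments, each run in triplicate.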
Target sequence in this assay (P49841 whole entry, looked up): as the sequence (P49841 whole entry) above

[12] = target: T1, Glycogen synthase kinase-3 beta; assay: Inhibition of GSK3beta (unknown origin) pre-incubated for 30 mins followed by ULight-GS (Ser641/pSer657) peptide substrate addition and measured after 1 hr by TR-FRET assay
Target sequence in this assay (P49841 whole entry): as above

[13] = target: Casein kinase I isoform delta (Homo sapiens) (UniProt P48730); assay: Inhibition of human recombinant CK1delta at 10 uM incubated for 60 mins by Kinase-Glo assay; procedure, shortened: as §4
[14] = target: T1, Glycogen synthase kinase-3 beta; assay: Inhibition of GSK3beta (unknown origin) at 10 uM
Procedure, shortened: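 Human recombinant GSK-3β (20 ng) with 25 µM GS-2 prephosphorylated peptide and 1 µM ATP in 50 mM HEPES pH 7.5, 1 mM EDTA, 1 mM EGTA, Mg acetate. DMSO at most 1%. 30 min at 30 °C; reaction stopped with Kinase-Glo, luminescence read after 10 min. Activity scaled between no inhibitor and full inhibition by a reference inhibitor.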
Target sequence in this assay (P49841 whole entry, looked up): as the sequence (P49841 whole entry) above

[15] = target: T1, Glycogen synthase kinase-3 beta; assay: Inhibition of okadaic acid-induced GSK-3beta-mediated tau hyperphosphorylation in human SH-SY5Y cells assessed as increase in cell viability pre-incubated for 1 hr before okadaic acid stimulation for 24 hrs by MTT assay; type: cell-based
Procedure, shortened: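 SH-SY5Y cells grown in DMEM with 10% FBS, seeded at 60000 per well and used 48 h later. Compound given 1 h before 30nM okadaic acid, then 24 h incubation. Viability by MTT, 0.5mg/mL for at least 4 h, formazan dissolved in DMSO, absorbance at 595 nm. Expressed relative to control (=100); n=6 from three independent experiments.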
Target sequence in this assay (P49841 whole entry, looked up): as the sequence (P49841 whole entry) above

[16] = Hepatotoxicity in human HepG2 cells assessed as reduction in cell viability at 5 to 50 uM incubated for 24 hrs by MTT assay; type: toxicity, cell-based; conditions: hepg2, 24 h; procedure, shortened: as §1
[17] = system: Cerebellar granule neurone; assay: Neurotoxicity in rat primary cerebellar granule neurons assessed as reduction in cell viability at 5 to 25 uM incubated for 24 hrs by MTT assay; type: toxicity; procedure, shortened: as §3

Casein kinase I isoform delta (Homo sapiens), sequence (P48730 whole entry, looked up, canonical isoform): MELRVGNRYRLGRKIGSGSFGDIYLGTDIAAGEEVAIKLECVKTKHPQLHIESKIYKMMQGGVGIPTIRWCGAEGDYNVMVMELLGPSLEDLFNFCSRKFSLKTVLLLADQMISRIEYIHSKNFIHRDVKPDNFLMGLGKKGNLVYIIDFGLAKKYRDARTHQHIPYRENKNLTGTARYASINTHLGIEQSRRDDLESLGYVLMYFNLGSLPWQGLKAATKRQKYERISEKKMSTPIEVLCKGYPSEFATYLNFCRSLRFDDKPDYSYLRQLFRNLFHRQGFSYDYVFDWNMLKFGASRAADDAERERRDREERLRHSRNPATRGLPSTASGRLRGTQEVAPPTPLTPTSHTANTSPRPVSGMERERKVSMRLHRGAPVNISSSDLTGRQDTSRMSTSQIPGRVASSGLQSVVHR
CDC7/DBF4 (Cell division cycle 7-related protein kinase/Activator of S phase kinase) (Homo sapiens), sequence (O00311 whole entry, looked up): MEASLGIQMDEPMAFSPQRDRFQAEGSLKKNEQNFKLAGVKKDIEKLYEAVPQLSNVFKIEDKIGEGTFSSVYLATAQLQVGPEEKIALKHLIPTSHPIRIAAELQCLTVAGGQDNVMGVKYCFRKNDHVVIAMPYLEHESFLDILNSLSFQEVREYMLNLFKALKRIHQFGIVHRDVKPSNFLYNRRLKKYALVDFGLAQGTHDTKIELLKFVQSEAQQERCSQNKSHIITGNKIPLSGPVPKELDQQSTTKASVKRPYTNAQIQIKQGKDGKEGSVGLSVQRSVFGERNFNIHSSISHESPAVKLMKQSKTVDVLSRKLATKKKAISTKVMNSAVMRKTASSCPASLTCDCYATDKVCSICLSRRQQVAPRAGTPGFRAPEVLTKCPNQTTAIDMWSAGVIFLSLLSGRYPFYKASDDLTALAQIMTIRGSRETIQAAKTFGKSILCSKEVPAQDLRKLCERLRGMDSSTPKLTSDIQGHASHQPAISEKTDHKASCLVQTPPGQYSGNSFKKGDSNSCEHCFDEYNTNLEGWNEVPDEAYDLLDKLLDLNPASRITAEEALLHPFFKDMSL
CDC7/DBF4 (Cell division cycle 7-related protein kinase/Activator of S phase kinase) (Homo sapiens), sequence (Q9UBU7 whole entry, looked up): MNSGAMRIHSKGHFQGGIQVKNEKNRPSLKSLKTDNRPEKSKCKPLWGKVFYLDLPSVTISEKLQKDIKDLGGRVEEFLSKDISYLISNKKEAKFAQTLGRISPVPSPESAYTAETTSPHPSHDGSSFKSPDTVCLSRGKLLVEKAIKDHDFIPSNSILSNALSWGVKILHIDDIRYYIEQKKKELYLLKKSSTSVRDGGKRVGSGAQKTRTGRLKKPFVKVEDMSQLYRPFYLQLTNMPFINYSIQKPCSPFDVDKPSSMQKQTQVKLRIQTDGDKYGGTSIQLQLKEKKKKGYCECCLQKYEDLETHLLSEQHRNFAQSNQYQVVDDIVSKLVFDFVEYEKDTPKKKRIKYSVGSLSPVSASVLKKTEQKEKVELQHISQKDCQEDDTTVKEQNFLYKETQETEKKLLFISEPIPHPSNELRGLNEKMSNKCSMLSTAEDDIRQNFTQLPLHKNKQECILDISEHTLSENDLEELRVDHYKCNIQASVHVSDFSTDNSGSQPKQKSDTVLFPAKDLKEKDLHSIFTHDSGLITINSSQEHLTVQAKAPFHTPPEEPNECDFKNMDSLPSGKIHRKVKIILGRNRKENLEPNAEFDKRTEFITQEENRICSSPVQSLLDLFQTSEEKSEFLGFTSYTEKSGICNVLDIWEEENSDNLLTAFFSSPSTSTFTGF
Casein kinase I isoform epsilon (Homo sapiens), sequence (P49674 whole entry, looked up, canonical isoform): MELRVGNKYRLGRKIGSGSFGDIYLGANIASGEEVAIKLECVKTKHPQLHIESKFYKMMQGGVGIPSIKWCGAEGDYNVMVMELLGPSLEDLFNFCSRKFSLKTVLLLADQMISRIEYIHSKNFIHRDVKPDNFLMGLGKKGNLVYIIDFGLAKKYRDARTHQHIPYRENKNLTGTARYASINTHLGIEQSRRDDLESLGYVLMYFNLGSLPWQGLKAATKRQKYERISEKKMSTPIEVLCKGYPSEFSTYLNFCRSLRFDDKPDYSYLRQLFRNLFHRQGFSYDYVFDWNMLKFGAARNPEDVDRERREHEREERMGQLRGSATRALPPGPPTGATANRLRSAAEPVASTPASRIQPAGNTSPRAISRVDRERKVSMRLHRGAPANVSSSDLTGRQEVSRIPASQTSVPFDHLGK

| IC50 [3] [µM] | inhibition [5] [%] | SMILES | further results |
| --- | --- | --- | --- |
| 4.93 | > 50 | O=C1NC(=O)/C(=C/c2c[nH]c3ccccc23)S1 | Papp at 2.5 h [1]: > 3.07 ×10⁻⁶ cm/s; inhibition [6]: inactive; inhibition [7]: Active; inhibition [8]: inactive; Activity [9]: Toxic; inhibition [10]: Active; inhibition [11]: Active; IC50 [12]: 21 µM; inhibition [13]: inactive; inhibition [14]: 95%; inhibition [15]: Active; Activity [16]: Non-Toxic; Activity [17]: Non-Toxic |
| > 10 | < 50 | O=C1NC(=O)/C(=C/c2ccc3ccccc3c2)S1 |  |
| > 10 | < 50 | O=C1NC(=O)/C(=C/c2ccccc2)S1 |  |
| > 10 | < 50 | O=C1NC(=O)/C(=C/c2ccccc2OCc2ccccc2)S1 |  |
| > 10 | < 50 | O=C1NC(=O)/C(=C/c2ccc(F)cc2)S1 |  |
| > 10 | < 50 | O=C1NC(=O)/C(=C/c2ccccc2F)S1 |  |
| > 10 | < 50 | O=C1NC(=O)/C(=C/c2cc3ccccc3o2)S1 |  |
| 8.99 | > 50 | O=C1NC(=O)/C(=C/c2ccc(O)cc2)S1 |  |
| > 10 | < 50 | O=C1NC(=O)/C(=C/c2ccccc2O)S1 |  |
| 7.47 | > 50 | O=C1NC(=O)/C(=C/c2cc3ccccc3s2)S1 | Papp at 2.5 h [1]: > 3.07 ×10⁻⁶ cm/s; Activity [4]: Toxic; Activity [16]: Non-Toxic |
| > 10 | < 50 | O=C1NC(=O)/C(=C/C=C/c2ccccc2)S1 |  |
| > 10 | < 50 | O=C1NC(=O)/C(=C/c2cccc(O)c2)S1 |  |
| > 10 | < 50 | O=C1NC(=O)/C(=C/c2c3ccccc3cc3ccccc23)S1 |  |
| > 10 | < 50 | Cn1c(/C=C2\SC(=O)NC2=O)nc2ccccc21 |  |
| > 10 | < 50 | CN(C)c1ccc(/C=C2\SC(=O)NC2=O)cc1 |  |
| 6.03 | > 50 | O=C1NC(=O)/C(=C/c2c(-c3ccccc3)[nH]c3ccccc23)S1 |  |
| > 10 | < 50 | O=C1NC(=O)/C(=C/c2ccc(-c3ccccc3)cc2)S1 |  |

Further lines, the compound ahead of its results:

| SMILES | IC50 [3] [µM] | inhibition [5] [%] | further results |
| --- | --- | --- | --- |
| CN(C)c1cccc(/C=C2\SC(=O)NC2=O)c1 | 8.54 | > 50 | Papp at 2.5 h [1]: > 3.07 ×10⁻⁶ cm/s; Activity [2]: Dose-dependent effect; Activity [4]: Toxic |
| O=C1NC(=O)/C(=C/c2ccco2)S1 | > 10 | < 50 |  |
| CN(C)c1ccccc1/C=C1\SC(=O)NC1=O | 9.22 | > 50 | Papp at 2.5 h [1]: > 3.07 ×10⁻⁶ cm/s; Activity [2]: Dose-dependent effect; Activity [4]: Toxic |
| O=C1NC(=O)/C(=C/c2ccccn2)S1 | > 10 | < 50 |  |
| COc1cc(/C=C2\SC(=O)NC2=O)cc2c1OCO2 | > 10 | < 50 |  |
| O=C1NC(=O)/C(=C/c2ccncc2)S1 | 1.42 | > 50 |  |
| O=C1NC(=O)/C(=C/c2cccc(F)c2)S1 | > 10 |  |  |
| COc1cc(/C=C2\SC(=O)NC2=O)ccc1O |  | > 50 |  |
| COc1ccc2[nH]cc(/C=C3\SC(=O)NC3=O)c2c1 | > 10 | < 50 |  |
| O=C1NC(=O)/C(=C/c2cc3ccccc3nc2Cl)S1 | 6.13 | > 50 |  |
| O=C1NC(=O)/C(=C/c2ccc(O)c([N+](=O)[O-])c2)S1 | 9.22 | > 50 |  |
| CN(C)c1ccc(/C=C/C=C2\SC(=O)NC2=O)cc1 | > 10 | < 50 |  |
| O=C1NC(=O)/C(=C/c2cccs2)S1 | 7.99 | > 50 |  |
| COc1ccc2nc(Cl)c(/C=C3\SC(=O)NC3=O)cc2c1 | 3.55 | > 50 |  |
| O=C1NC(=O)/C(=C/c2cccnc2)S1 | 8.75 | > 50 |  |
| O=C1NC(=O)/C(=C/c2ccc3c(c2)OCCO3)S1 | 7.01 | > 50 |  |
| CCc1ccc(CCOc2ccc(CC3SC(=O)NC3=O)cc2)nc1 (stereo not given) [PIOGLITAZONE] |  |  | Activity [2]: Dose-dependent effect; Activity [4]: Toxic |
| COc1ccc(/C=C2\SC(=O)NC2=O)c(O)c1 | 7.08 | > 50 |  |
